Bioassay records: PubChem, several laboratories
Shown are actives, neighbours in structure and some others; about 0.93% of the full set was active somewhere.
HEK293 NFkB inh: inhibitors of the PMA/ionomycin-induced NF-kB reporter in HEK293 cells. HEK-293 NF-kB luciferase reporter, luminescence. AID 465. inhibition, % at 3 µM. 0.21% of 62,000 active;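 active means inhibition above the mean of all tested compounds plus 3 SD, cut at about 40% in these data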;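 further: 0% = stimulated DMSO wells and 100% = 10 µM reference inhibitor 5653914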
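System – HEK-293 cells with stable firefly luciferase reporter driven by four HIV NF-kB elements · Doses – one dose, 3 µM · Schedule – 1 h compound pre-incubation, 16 h PMA/ionomycin at 37 °C · Technique – luminescence from luciferase substrate reagent · Measure – percent inhibition normalized per plate to DMSO and reference-inhibitor controls · Replicates – tested once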
JNK3 blocker: inhibitors of human JNK3 kinase; 0.61% of 60,000 active; inhibition, % at 8 µM; purified JNK3 kinase activity, HTS; AID 746; P53779; in the data active means inhibition above about 17%;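 further: 0% = DMSO and 100% = reference inhibitor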
MMP13 inh: MMP13 (human) collagenase inhibition; P45452; MMP-13 fTHP FRET cleavage, Mca fluorescence; inhibition, % at 4 µM; 0.07% of 65,000 active; AID 570;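 active means inhibition above the mean of compound-free control plate wells plus 3 SD, cut at about 14% in these data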;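 further: 0% = DMSO wells and 100% = wells with reference MMP-13 inhibitor after basal subtraction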
HePTP inh: human HePTP phosphatase inhibition; P35236; recombinant HePTP phosphatase activity, OD absorbance; inhibition, % at 20 µM; 0.64% of 110,000 active; AID 521; in the data active means inhibition above about 50%;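 further: plate controls were vehicle for no effect and reference inhibitor for full effect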
Target sequence (P35236 whole entry, looked up): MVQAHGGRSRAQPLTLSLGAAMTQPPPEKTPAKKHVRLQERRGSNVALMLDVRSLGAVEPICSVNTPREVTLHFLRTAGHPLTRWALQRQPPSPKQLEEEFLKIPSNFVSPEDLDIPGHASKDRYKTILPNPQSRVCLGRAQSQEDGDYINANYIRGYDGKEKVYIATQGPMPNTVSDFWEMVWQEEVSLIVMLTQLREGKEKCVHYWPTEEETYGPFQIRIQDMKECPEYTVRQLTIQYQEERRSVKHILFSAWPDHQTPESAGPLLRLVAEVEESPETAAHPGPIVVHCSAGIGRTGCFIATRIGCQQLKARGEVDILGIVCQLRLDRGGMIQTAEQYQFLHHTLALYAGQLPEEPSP
Starred values were filed as active, the others as inactive; nt = no result shown.

SMILES	HEK293 NFkB inh	JNK3 blocker	MMP13 inh	HePTP inh
COc1ccccc1-c1nnc2sc(-c3ccc(N(C)C)cc3)nn12	55*	6	-65	4
O=[N+]([O-])c1cccc2c1NC(c1ccccc1F)C1CC=CC21 (centres undefined)	nt	nt	nt	-1
O=C1S/C(=C\c2ccco2)C(=O)N1Cc1ccccc1	nt	nt	nt	1
O=C1/C(=C\c2ccco2)CC2CC1C/C(=C/c1ccco1)C2=O	nt	nt	nt	102*
CCCC(=O)Nc1cc2nn(-c3ccc(C)cc3)nc2cc1C	nt	nt	nt	1
CC(C)CCNC(=O)C(=O)Nc1nccs1	nt	nt	nt	7
Nc1c(C(=O)NCc2ccc3c(c2)OCO3)c2nc3ccccc3nc2n1CCCN1CCOCC1	16	-2	-194	3
C=CCc1cccc2cc(C(=O)Nc3ccc(S(=O)(=O)Nc4nnc(CC)s4)cc3)c(=O)oc12	nt	nt	nt	103*
Cc1ccc(-c2ccc(C=C3C(=O)NC(=O)NC3=O)o2)c(Br)c1	nt	nt	nt	25
CCOC(=O)C1=C(O)/C(=C/c2ccc(N(C)C)cc2)N=C1C	nt	nt	nt	7
Cc1c(Cc2ccccc2)c(=O)oc2cc(OCC(=O)N(C)C)ccc12	nt	nt	nt	5
CCOC(=O)c1c(NC(=O)C2C3CCC(O3)C2C(=O)O)sc2c1CCC(CC)C2 (centres undefined)	nt	nt	nt	103*
Cc1ccccc1NC(=S)NCCOc1ccccc1Cc1ccccc1	nt	nt	nt	-22
COc1cc([N+](=O)[O-])cc(/C=N/NC(=O)COc2c(Br)cc(Br)cc2Br)c1O	nt	nt	nt	79*
Cc1nnc2n(C3CCCCC3)c(=O)c3c4c(sc3n12)CCC4	18	2	3	-2
COc1cc(-c2nc3sc4c(c3c(=O)[nH]2)CCCC4)ccc1OCc1cccc(F)c1	nt	nt	nt	9
O=[N+]([O-])c1ccccc1/C=N/N1CCN(Cc2ccc(Cl)cc2)CC1	nt	nt	nt	0
O=C(O)c1cccc2c1NC(c1ccc(Cl)cc1)C1CC=CC21 (centres undefined)	nt	nt	nt	104*
CC(C)C1=NN2C(=N)/C(=C/c3ccc(-c4cccc(C(=O)O)c4)o3)C(=O)N=C2S1	nt	nt	nt	25
O=C(O)c1n[nH]c2ccccc12	10	nt	6	-8
COc1ccc(C(=O)Nc2cc(C(F)(F)F)cc(C(F)(F)F)c2)cc1	nt	nt	nt	104*
FC(F)(F)c1ccc2nnc(-c3cccc(OCc4ccccc4)c3)n2c1	nt	nt	nt	101*
O=C1NN(c2ccccc2)C(=O)/C1=C/c1ccc(Br)o1	nt	nt	nt	102*
COc1ccc2ccccc2c1-c1nnc2ccc(C(F)(F)F)cn12	nt	nt	nt	3
COC(=O)c1cccc(-c2ccc(/C=C3\C(=O)N(c4cccc(C(=O)O)c4)N=C3C)o2)c1	nt	nt	nt	102*
SMILES	HEK293 NFkB inh	JNK3 blocker	MMP13 inh	HePTP inh
O=c1cc(-c2cc(O)c3c(O)c4ccccc4c(O)c3c2O)c(=O)c2c(=O)c3ccccc3c(=O)c1=2	nt	nt	nt	84*
COc1cc(/C=C(\C#N)c2nc(-c3ccc(-c4ccccc4)cc3)cs2)ccc1O	nt	nt	nt	-9
C=CCN1C(=O)/C(=C2/Sc3ccccc3N2CCCS(=O)(=O)O)SC1=S	-8	-8	16*	6
Cc1ccc(-c2nsc3c(N4CCC(C(N)=O)CC4)ncnc23)cc1	42*	2	-17	8
CN1C=CC(=C2C(=O)c3ccccc3C2=O)C=C1	-15	32*	-8	10
O=C(Nc1cc(C(F)(F)F)ccc1Cl)C(O)(c1ccccc1)c1ccccc1	nt	nt	nt	-1
COC1=CC(CC(=O)c2ccc(OC)c(OC)c2)C(C(=O)c2ccccc2Cl)C=C1OC (centres undefined)	nt	nt	nt	5
COc1cc(C(=O)Nc2nccs2)ccc1OCc1c(C)noc1C	5	21*	0	2
O=S(=O)(c1ccc2c(c1)OCCO2)N1CCC(n2nnc3cc(F)ccc32)CC1	2	4	-1	14
Cc1ccc(NC(=O)C(Cl)(Cl)C(=O)Nc2ccc(C)cc2)cc1	nt	nt	nt	15
O=c1oc2cc([N+](=O)[O-])ccc2nc1/C=C(\O)c1cccs1	nt	nt	nt	76*
O=C(CN(Cc1ccccc1)S(=O)(=O)c1ccccc1)NCc1ccco1	nt	nt	nt	2
CC(=O)Nc1ccc(OC(=O)c2c(F)cccc2F)cc1	nt	nt	nt	90*
CC(=NCc1ccco1)c1c(C)[nH]n(-c2nc3ccccc3s2)c1=O	-29	20*	-2	3
COC(=O)c1cccc(-c2ccc(/C=C3/C(=O)NN(c4cccc(Cl)c4)C3=O)o2)c1	nt	nt	nt	0
CCOC(=O)Nc1sc2c(c1C(N)=O)CCC(C)C2 (centres undefined)	nt	nt	nt	103*
Cc1ccc(/C=C2\SC(=Nc3ccc(F)cc3)NC2=O)o1	nt	nt	nt	1
CC(C)c1nnc(NC(=O)c2c(O)c3cccc4c3n(c2=O)CCC4)s1	46*	-2	3	8
CCCCCCCCCCCCNC1CC(=O)NC1=O (centres undefined)	nt	nt	nt	-3
CCN(CC)CCOc1c(Cl)cccc1Cl	nt	nt	nt	1
COc1ccc(Cl)cc1NC(=O)c1cc2nc(-c3ccccc3)cc(C)n2n1	nt	nt	nt	103*
COc1ccc(CC(=O)Nc2nc3ccccc3s2)cc1S(=O)(=O)N1CCOCC1	12	37*	0	8
Cc1ccc(C)c(NC(=O)c2cccc(Cl)c2)c1	nt	nt	nt	5
O=S(=O)(c1ccc(Cl)cc1Cl)N1CCN(c2ccccc2)CC1	nt	nt	nt	4
CCC1=NN2C(=N)/C(=C/c3ccc(OC)c(OC)c3)C(=O)N=C2S1	nt	nt	nt	-8
SMILES	HEK293 NFkB inh	JNK3 blocker	MMP13 inh	HePTP inh
CC(=O)c1sc(Nc2ccccn2)nc1C	12	23*	-3	6
COc1cc(-c2nnc3ccc(C(F)(F)F)cn23)ccc1Oc1ccc([N+](=O)[O-])cc1	nt	nt	nt	102*
COc1ccc2ccccc2c1C1C(C(C)=O)=C(C)N=c2s/c(=C\c3cccc(O)c3)c(=O)n21 (centres undefined)	nt	nt	nt	0
CCOC(=O)c1ccc(NC(=S)NC(NC(=O)Cc2ccccc2)C(Cl)(Cl)Cl)cc1 (centres undefined)	nt	nt	nt	104*
COc1cccc2c1NC(C(=O)O)C1CC=CC21 (centres undefined)	18	-5	-3	nt
COc1ccc(C(C)=O)cc1COC(=O)c1ccc(OCc2c(C)noc2C)cc1	8	4	0	4
CCOc1ccc(C(=O)Nc2ccc(-c3nc4ccccc4o3)c(O)c2)cc1[N+](=O)[O-]	nt	nt	nt	104*
CC(NC(=O)c1ccccc1Cl)c1ccccc1 (centres undefined)	nt	nt	nt	98*
COc1ccc(-n2ncc3c(N(C)C4CCCCC4)ncnc32)cc1	46*	6	-18	3
CC(C)c1ccc(/C=C2/C(=O)NN(c3ccc(F)cc3)C2=O)cc1	nt	nt	nt	4
COc1ccc(OC)c(C2C(C(C)=O)=C(O)C(=O)N2c2nc3ccccc3s2)c1 (centres undefined)	nt	nt	nt	-6
Cc1cccc(N=Cc2ccc(OC3CSC3)cc2)c1	nt	nt	nt	5
CCOc1ccc(C(=O)Nc2cccc(S(N)(=O)=O)c2)cc1Br	nt	nt	nt	103*
CN1C(=O)/C(=C2/C=Cc3ccccc3N2CCCS(=O)(=O)O)SC1=S	5	1	18*	-3
O=C1C(Cl)=CC(=NSc2nc3ccccc3s2)C=C1Cl	nt	nt	nt	68*
O=C(O)C1Nc2c(cccc2[N+](=O)[O-])C2C=CCC12 (centres undefined)	nt	nt	nt	104*
CC1=C(C(=O)OCCCc2ccccc2)C(c2ccccc2Br)CC(=O)N1 (centres undefined)	nt	nt	nt	-5
